Results published in ChEMBL document CHEMBL1122671, “Anticonvulsant activity of some 4-aminobenzamides” (J Med Chem, 1984).
The source made the active and inactive calls.

Columns and labels:
Mus musculus [1] = assay: Anticonvulsant activity against MES (maximal electroshock) induced seizure in mice at 4 hr; - = No activity at 600 mg/kg.; type: functional, organism-based; design: dose 600 mg/kg
In short: (§1)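 Male Carworth Farms number-one mice; compounds in 30% polyethylene glycol 400, given ip at 30, 100 and 300 mg/kg, some also at 600 mg/kg. Maximal electroshock challenge at 30 min or 4 h after dosing. Scored by the lowest dose giving protection (++++ 30, +++ 100, ++ 300, + 600 mg/kg; - none at 600).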

Mus musculus [2] = assay: Anticonvulsant activity against scMet (subcutaneous metrazole) induced seizure in mice at 4 hr; - = No activity at 600 mg/kg.; type: functional, organism-based; design: dose 600 mg/kg
In short: (§2)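 Male Carworth Farms number-one mice dosed ip (30% PEG 400) at 30, 100, 300 and in some cases 600 mg/kg. Pentylenetetrazole 85 mg/kg given sc as a 0.5% solution in the posterior midline, at 30 min or 4 h. Protection means no clonic spasm of at least 5 s within 30 min. Scored by the lowest protective dose.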

Mus musculus [3] = assay: Anticonvulsant activity against MES (maximal electroshock) induced seizure in mice at 30 min; + = Activity at 600 mg/kg.; type: functional, organism-based; design: dose 600 mg/kg; in short: as §1
Mus musculus [4] = assay: Evaluated for toxicity by using rotarod test in mice at 4 hr; - = No activity at 600 mg/kg.; type: organism-based; design: dose 600 mg/kg; details: in vivo
In short: (§3)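 Neurotoxicity in male Carworth Farms number-one mice dosed ip in 30% PEG 400 at 30, 100, 300 and sometimes 600 mg/kg, tested 30 min or 4 h later. Mice placed on a 1-in. knurled rod rotating at 6 rpm; toxicity means failure to stay on the rod for 1 min. Scored by the lowest toxic dose; footnotes record loss of righting reflex or lethality.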

Mus musculus [5] = assay: Evaluated for toxicity by using rotarod test at in mice 30 min; - = No activity at 600 mg/kg.; type: organism-based; design: dose 600 mg/kg; details: in vivo, 0.5 h; in short: as §3
Mus musculus [6] = assay: Anticonvulsant activity against scMet (subcutaneous metrazole) induced seizure in mice at 30 min; - = No activity at 600 mg/kg.; type: functional, organism-based; design: dose 600 mg/kg; in short: as §2
Mus musculus [7] = assay: Anticonvulsant activity against scMet (subcutaneous metrazole) induced seizure in mice at 4 hr; ++ indicates activity at 600 mg/kg.; type: functional, organism-based; design: dose 600 mg/kg
Mus musculus [8] = assay: Anticonvulsant activity against scMet (subcutaneous metrazole) induced seizure in mice at 30 min; ++ indicates activity at 600 mg/kg.; type: functional, organism-based; design: dose 600 mg/kg
Mus musculus [9] = assay: Anticonvulsant activity against MES (maximal electroshock) induced seizure in mice at 4 hr; ++ = Activity at 300 mg/kg.; type: functional, organism-based; design: dose 300 mg/kg
In short: (§4)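 Male Carworth Farms number-one mice received the compound ip in 30% polyethylene glycol 400. Doses were 30, 100 and 300 mg/kg, with 600 mg/kg in some cases. Maximal electroshock seizure protection was scored at 30 min and 4 h after dosing. Activity is coded by the lowest effective dose.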

Mus musculus [10] = assay: Evaluated for toxicity by using rotarod test in mice at 4 hr; + indicates activity at 600 mg/kg.; type: organism-based; design: dose 600 mg/kg; details: in vivo; in short: as §3
Mus musculus [11] = assay: Evaluated for toxicity by using rotarod test at in mice 30 min; ++ indicates activity at 300 mg/kg,*-Loss of righting reflex at less than 300 mg/kg; type: organism-based; details: in vivo, 0.5 h; in short: as §3
Mus musculus [12] = assay: Anticonvulsant activity against MES (maximal electroshock) induced seizure in mice at 30 min; +++ = Activity at 100 mg/kg.; type: functional, organism-based; design: dose 100 mg/kg; in short: as §4
Mus musculus [13] = species on record: Mus musculus; assay: Evaluation of neurologic deficit by rotarod procedure in mice; type: functional
In short: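 Male Carworth Farms number-one mice were dosed ip (30% PEG 400 vehicle) and placed on a 1-in. knurled plastic rod rotating at 6 rpm. Neurotoxicity meant failure to stay on the rod for 1 min. TD50 was determined graphically.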

Mus musculus [14] = assay: Anticonvulsant activity against MES (maximal electroshock) induced seizure in mice at 4 hr; +++ = Activity at 100 mg/kg.; type: functional, organism-based; design: dose 100 mg/kg; in short: as §4
[15] = Protective index (PI) which is defined as the ratio of TD50 to the ED50 (MES).; type: functional
In short: (§5)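 Both values come from ip dosing in 30% PEG 400 to male Carworth Farms number-one mice and were derived by the graphical method.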

Mus musculus [16] = assay: Evaluated for toxicity by using rotarod test in mice at 4 hr; ++ = Activity at 300 mg/kg.; type: organism-based; design: dose 300 mg/kg; details: in vivo; in short: as §3
Mus musculus [17] = assay: Evaluated for toxicity by using rotarod test at in mice 30 min; +++ = Activity at 100 mg/kg, *-Loss of righting reflex at less than 300 mg/kg; type: organism-based; details: in vivo, 0.5 h; in short: as §3
Mus musculus [18] = assay: Anticonvulsant activity against scMet (subcutaneous metrazole) induced seizure in mice at 4 hr; ++ = Activity at 300 mg/kg.; type: functional, organism-based; design: dose 300 mg/kg
Mus musculus [19] = species on record: Mus musculus; assay: Evaluation of inhibitory activity against scMet induced convulsions in mice; NA = No activity.; type: functional, organism-based
Mus musculus [20] = assay: Evaluated for toxicity by using rotarod test in mice at 4 hr; - = no activity observed at 600 mg/Kg; type: organism-based; details: in vivo; in short: as §3
Mus musculus [21] = assay: Anticonvulsant activity against MES (maximal electroshock) induced seizure in mice at 4 hr; - = no activity observed at 600 mg/Kg; type: functional, organism-based; in short: as §4
Mus musculus [22] = assay: Anticonvulsant activity against scMet (subcutaneous metrazole) induced seizure in mice at 30 min; - = no activity observed at 600 mg/Kg; type: functional, organism-based
Mus musculus [23] = assay: Anticonvulsant activity against scMet (subcutaneous metrazole) induced seizure in mice at 4 hr; - = no activity observed at 600 mg/Kg; type: functional, organism-based
Mus musculus [24] = assay: Anticonvulsant activity against MES (maximal electroshock) induced seizure in mice at 30 min; - = no activity observed at 600 mg/Kg; type: functional, organism-based; in short: as §4
Mus musculus [25] = assay: Evaluated for toxicity by using rotarod test at in mice 30 min; - = no activity observed at 600 mg/Kg; type: organism-based; details: in vivo, 0.5 h; in short: as §3
Mus musculus [26] = species on record: Mus musculus; assay: Evaluation of inhibitory activity aagainst MES induced convulsions in mice.; type: functional
In short: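 Quantitative MES test in male Carworth Farms number-one mice. Compound in 30% polyethylene glycol 400, given ip at graded doses. Median effective dose (ED50) read by the graphical method.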

Mus musculus [27] = assay: Anticonvulsant activity against scMet (subcutaneous metrazole) induced seizure in mice at 4 hr; ++ indicates activity at 300 mg/kg.; type: functional, organism-based; design: dose 300 mg/kg
Mus musculus [28] = species on record: Mus musculus; assay: Evaluation of inhibitory activity against scMet induced convulsions in mice; type: functional
Mus musculus [29] = assay: Evaluated for toxicity by using rotarod test in mice at 4 hr; ++ indicates activity at 300 mg/kg.; type: organism-based; design: dose 300 mg/kg; details: in vivo; in short: as §3
Mus musculus [30] = assay: Evaluated for toxicity by using rotarod test at in mice 30 min; +++ indicates activity at 100 mg/kg *-Loss of righting reflex at less than 600 mg/kg; type: organism-based; details: in vivo, 0.5 h; in short: as §3
[31] = Protective index (PI) which is defined as the ratio of TD50 to the ED50 (ScMet).; type: functional; in short: as §5
Mus musculus [32] = assay: Anticonvulsant activity against MES (maximal electroshock) induced seizure in mice at 4 hr; +++ indicates activity at 100 mg/kg.; type: functional, organism-based; design: dose 100 mg/kg; in short: as §4

Q: With `CNC(=O)c1ccc(N)cc1` as the molecule, how does the Activity (Mus musculus [1]) read?
A: Not toxic

Q: What about the Activity (Mus musculus [2]) of the same molecule?
A: Not toxic

Q: What about the Activity (Mus musculus [3]) of the same molecule?
A: Activity at 600 mg/kg

Q: What about the Toxicity (Mus musculus [4]) of the same molecule?
A: Not toxic

Q: What about the Toxicity (Mus musculus [5]) of the same molecule?
A: Not toxic

Q: And the Activity (Mus musculus [6])?
A: Not toxic

Q: Which Activity (Mus musculus [7]) does the source give for `CCCNC(=O)c1ccc(N)cc1` here?
A: Activity at 100 mg/kg

Q: What about the Activity (Mus musculus [8]) of the same molecule?
A: Activity at 100 mg/kg

Q: And the Activity (Mus musculus [9])?
A: Activity at 100 mg/kg

Q: What about the Toxicity (Mus musculus [10]) of the same molecule?
A: activity at 300 mg/kg,*-Loss of righting reflex at less than 300 mg/kg

Q: And the Toxicity (Mus musculus [11])?
A: activity at 300 mg/kg,*-Loss of righting reflex at less than 300 mg/kg

Q: What about the Activity (Mus musculus [12]) of the same molecule?
A: Activity at 100 mg/kg

Q: Which TD50 (Mus musculus [13]) does the source give for `Nc1ccc(C(=O)NCc2ccccc2)cc1` here?
A: 83.4 mg/kg

Q: And the Activity (Mus musculus [14])?
A: Activity at 100 mg/kg

Q: What about the PI [15] of the same molecule?
A: 3.6

Q: And the Toxicity (Mus musculus [16])?
A: Activity at 100 mg/kg, *-Loss of righting reflex at < 300 mg/kg

Q: And the Toxicity (Mus musculus [17])?
A: Activity at 100 mg/kg, *-Loss of righting reflex at < 300 mg/kg

Q: And the Activity (Mus musculus [18])?
A: Activity at 100 mg/kg

Q: What about the Activity (Mus musculus [6]) of the same molecule?
A: Not toxic

Q: And the ED50 (Mus musculus [19])?
A: inactive

Q: With `Nc1ccc(C(=O)NC(c2ccccc2)c2ccccc2)cc1` as the molecule, how does the Toxicity (Mus musculus [20]) read?
A: Not toxic

Q: What about the Activity (Mus musculus [21]) of the same molecule?
A: Not toxic

Q: What about the Activity (Mus musculus [22]) of the same molecule?
A: Not toxic

Q: And the Activity (Mus musculus [23])?
A: Not toxic

Q: What about the Activity (Mus musculus [24]) of the same molecule?
A: Not toxic

Q: And the Toxicity (Mus musculus [25])?
A: Not toxic

Q: For `CN(Cc1ccccc1)C(=O)c1ccc(N)cc1`, which TD50 (Mus musculus [13]) is on record?
A: 98.1 mg/kg

Q: And the PI [15]?
A: 1.9

Q: And the ED50 (Mus musculus [26])?
A: 52.6 mg/kg

Q: What about the Activity (Mus musculus [27]) of the same molecule?
A: Activity at 100 mg/kg

Q: What about the ED50 (Mus musculus [28]) of the same molecule?
A: 81.7 mg/kg

Q: What about the Toxicity (Mus musculus [29]) of the same molecule?
A: activity at 100 mg/kg *-Loss of righting reflex at less than 600 mg/kg

Q: What about the Toxicity (Mus musculus [30]) of the same molecule?
A: activity at 100 mg/kg *-Loss of righting reflex at less than 600 mg/kg

Q: And the PI [31]?
A: 1.2

Q: What about the Activity (Mus musculus [32]) of the same molecule?
A: Activity at 100 mg/kg

Q: And the Activity (Mus musculus [12])?
A: Activity at 100 mg/kg
